In brackets after ≈: the same amount, converted by molar mass.
Legend:
[1] = tested on: Mycobacterium tuberculosis; assay: Antimycobacterial activity against Mycobacterium tuberculosis H37Ra ATCC 25177 after 7 days by Alamar Blue assay; assay type: functional; conditions: H37Ra ATCC 25177, 168 h
How it was run: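 Log-phase culture washed and resuspended in supplemented Middlebrook 7H9GC broth, adjusted to McFarland No. 1, then diluted 1:20. Equal volumes of culture and DMSO-prepared compound dilutions were tested in duplicate for 7 days. 10% AlamarBlue was added, with 570/600 nm readings for background and after 24 h reincubation. Blue meant no growth, pink meant growth. MIC was the lowest concentration without visible growth.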

HEK293 = assay: Cytotoxicity against human HEK293 cells; assay type: cell-based
Mycobacterium avium = assay: Antimycobacterial activity against Mycobacterium avium subsp. paratuberculosis CIT03 clinical isolate after 11 days by Alamar Blue assay; assay type: functional; conditions: CIT03, 264 h
[2] = tested on: Mycobacterium avium complex sp.; assay: Antimycobacterial activity against Mycobacterium avium complex CIT19/06 clinical isolate after 5 days by Alamar Blue assay; assay type: functional; conditions: CIT19/06, 120 h

SMILES	MIC [1]	IC50 (HEK293)	MIC (Mycobacterium avium)	MIC [2]
COc1cc(NC(C)CCCNC(=O)Nc2ccc(Br)cc2)c2ncccc2c1 (stereo not drawn)	8 µg/mL (≈ 17.5 µM)	200 µg/mL (≈ 437 µM)	16 µg/mL (≈ 35 µM)	16 µg/mL (≈ 35 µM)
COc1cc(NC(C)CCCNC(=O)Nc2ccc(C(F)(F)F)cc2)c2ncccc2c1 (stereo not drawn)	4 µg/mL (≈ 8.96 µM)	200 µg/mL (≈ 448 µM)	8 µg/mL (≈ 17.9 µM)	16 µg/mL (≈ 35.8 µM)

— ChEMBL document CHEMBL4251591, “Primaquine hybrids as promising antimycobacterial and antimalarial agents” (Eur J Med Chem, 2018)
